An excerpt weighted towards active compounds, which were near 0.3% of everything screened.
KSHV LANA nucl: inhibitors of KSHV LANA-nucleosome binding, primary screen, biochemical, fluorescence polarization, FITC-LANA1-23, chicken nucleosomes; FITC-LANA1-23 / chicken nucleosome fluorescence polarization; stronger effect = lower value; z-score (no concentration beside the values); hit rate 0.3% among 51,000; AID 720717, 2013;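 active = both repeat wells score below -2 in polarization z-score versus plate sample wells, excluding overly bright wells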
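Assay system: purified chicken nucleosomes with FITC-labelled LANA N-terminal peptide (1-23) / Probe or stimulus: 50 nM FITC-LANA1-23 probe / Compound dosing: pin-transferred compound, 100 nL / Times: compound with peptide–nucleosome mix 10–45 min at room temperature / Technique: fluorescence polarization, 480 nm excitation, 535 nm parallel and perpendicular emission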
Ab BasE inh: BasE siderophore enzyme inhibitors, primary screen, biochemical, Acinetobacter baumannii ATCC 17978, fluorescence polarization; hit rate 0.1% among 84,000; purified BasE, fluorescence polarization binding displacement; inhibition, % (no concentration beside the values); in the data active = inhibition above about 25%, passing the limit was not always enough
Of the large screens only hits and unclear results are named; the others gave an inactive call.

COCCn1c(SCC(=O)NCc2ccc3c(c2)OCO3)nnc1-c1c[nH]c2ccccc12	KSHV LANA nucl -2.2
Cc1occc1-c1nnc(SCC(=O)NCc2ccc3c(c2)OCO3)n1CC(C)C	none
O=C(CC1SC(=O)NC1=O)Nc1ccccc1NC(=O)CC1SC(=O)NC1=O (stereo not given)	none
O=C1C(c2ccnc3ccccc23)=C(O)c2ccccc21	KSHV LANA nucl -4.2
Cc1ccnc(SCC(=O)c2ccc(Br)cc2)n1	Ab BasE inh 44
Oc1ccc(C2SCCS2)cc1	Ab BasE inh 53 (no result: KSHV LANA nucl)
O=C(O)CCc1ccc(-c2ccc(F)cc2)n1CCC(=O)O	KSHV LANA nucl -2.1
O=C1CN(C(=O)CC2c3ccccc3-c3ccccc32)CC(=O)N1	Ab BasE inh 43
CCn1c(=O)cc(OCC(=O)Nc2cccnc2)c2ccccc21	Ab BasE inh 25
CCOC(=O)c1c(C)n(C)c2ccc(O)cc12	none
O=C1NCCCCC1NCC(O)c1ccccc1 (stereo not given)	none
O=C(O)Cc1nonc1NCn1nnc2ccccc21	Ab BasE inh 40
COC(CN(C)C(=O)c1ccc2c(c1)N(Cc1ccc(Cl)cc1)C(=O)c1ccccc1S2=O)OC (stereo not given)	none
C=C(C)c1cccc(C(C)(C)NC(=O)Nc2ccc3c(c2)oc2ccccc23)c1	none (no result: KSHV LANA nucl)
COc1cc2ccccc2cc1C(N)=O	none (no result: KSHV LANA nucl)
CC(C)C(=O)Nc1cccc(-c2nc3ccccc3o2)c1	none
CCCC(C)C(=O)Nc1ccc(-c2nc3ccccc3o2)cc1 (stereo not given)	KSHV LANA nucl -2.2
COC(=O)C1=C(N)Oc2cc(C)[nH]c(=O)c2C1c1ccccc1OC (stereo not given)	Ab BasE inh 43
COCCn1c(SCc2nc3ccccc3nc2C)nc2ccccc21	none (no result: KSHV LANA nucl)
N#C/C(=C\c1ccco1)C(N)=S	none (no result: KSHV LANA nucl)
CCOC(=O)c1cc2c(=O)n3ccccc3nc2n(C2CCCCC2)c1=NC(=O)c1cccnc1	KSHV LANA nucl -2.6
COc1cccc2c1C(=O)c1c(O)c3c(c(O)c1C2=O)C[C@@](O)(C(=O)CO)C[C@@H]3OC1C[C@H](N)[C@H](O)[C@H](C)O1 (stereo not given in full)	KSHV LANA nucl -7.5 (no result: Ab BasE inh)
CCCn1c(SCC(=O)N2c3ccccc3CC2C)nc2ccccc21 (stereo not given)	none (no result: KSHV LANA nucl)
O=C(Cc1nncn1-c1ccccc1)c1ccc(O)cc1O	Ab BasE inh 33 (no result: KSHV LANA nucl)
COc1cc(C(=O)CSc2nccc(C)n2)cc(OC)c1OC	none (no result: KSHV LANA nucl)
CCCCSC1=C(C#N)C(=O)NC(CO)S1 (stereo not given)	none
COC(=O)/C=C1\SC(=Nc2ccc(C)cc2)NC1=O	none
CCCOc1ccc(C2C3CN(CC)CC=C3C(C#N)=C(N)C2(C#N)C#N)cc1OC (stereo not given)	none
COCCNC(=O)C1=CC(c2ccc(C)cc2)=NS(=O)(=O)N1C	none
COc1ccc(C2C(C(N)=O)C(=O)NC(O)(c3ccccc3)C2C#N)cc1 (stereo not given)	KSHV LANA nucl -2.3
CCCn1c(SCC(=O)Nc2ccccc2C(F)(F)F)nnc1-c1ccoc1C	none
COc1cccc(-c2cc(C(=O)NC3CCC(C)CC3)[nH]n2)c1 (stereo not given)	none
CCCN1CC=C2C(C#N)=C(N)C(C#N)(C#N)C(c3ccc(F)cc3F)C2C1 (stereo not given)	KSHV LANA nucl -4.5
O=C(c1c(O)c2ccccc2oc1=O)C1CC1	none
CCCCCCSc1s[nH]c(=O)c1C#N	Ab BasE inh 85
CCn1c(=O)cc(OCC(=O)O)c2ccccc21	none
CCN(c1ccccc1)S(=O)(=O)c1ccc(C(=O)OCC#N)cc1	none (no result: KSHV LANA nucl)
Cc1cc(=O)[nH]c(SCC(=O)c2cccs2)n1	none (no result: KSHV LANA nucl)
N#C/C(=C\c1ccc(N2CCCC2)o1)c1ccccc1	KSHV LANA nucl -5.4
CCCCNC(=O)c1ccc2c(c1)NC(=O)C(C)N2 (stereo not given)	KSHV LANA nucl -3.2
CCC(=O)Nc1nc2ccc(CC)cc2s1	none (no result: KSHV LANA nucl)
CC(Oc1ccccc1)C(=O)Nc1ccccc1 (stereo not given)	none
O=C(NN1C(=O)/C(=C\C=C\c2ccco2)SC1=S)c1ccccc1O	none
O=C1/C(=C\C=C\c2ccco2)SC(=S)N1NS(=O)(=O)c1ccccc1	Ab BasE inh 40
N#C/C(=C\C=C\c1ccco1)C(N)=S	Ab BasE inh 33
COc1ccc(-c2nnc(C3CCN(S(=O)(=O)c4ccc5nc(-c6ccccc6)[nH]c5c4)CC3)o2)cc1	none
Cn1c(=O)c2c(SCC(=O)Nc3ccccc3C(F)(F)F)ccnc2n(C)c1=O	KSHV LANA nucl -2.1
O=C(O)c1ccc(C2SCCCS2)cc1	none (no result: KSHV LANA nucl)
Cc1ccnc(SCC(=O)c2cccs2)n1	Ab BasE inh 61 (no result: KSHV LANA nucl)
O=C(Cc1ccccc1)OCc1nnc(-c2ccccc2)o1	none
O=C1C(c2ccc(I)cc2)=C(O)c2ccccc21	none (no result: KSHV LANA nucl)
CC(C)(C)N/N=C/c1ccc(O)c(O)c1O	none (no result: KSHV LANA nucl)
N#C/C(=C\c1ccc(-c2ccccc2)o1)c1ccccc1	none
O=C(O)CCC(C(=O)O)N1C(=O)/C(=C/C=C/c2ccco2)SC1=S (stereo not given)	KSHV LANA nucl -2.2
O=C(Cc1csc(NC(=O)Nc2ccc(Cl)cc2)n1)Nc1nccs1	none
O=C(CCc1c[nH]c2ccccc12)OCc1nnc(-c2ccccc2)o1	KSHV LANA nucl -2.1
COC(=O)CC1SC(=O)NC1=S (stereo not given)	KSHV LANA nucl -5.2
O=C(Cn1cc(C(F)(F)F)ccc1=O)NCC(F)(F)F	none (no result: KSHV LANA nucl)
COc1cccc(N2CCN(C(=O)CNC(=O)C34CC5CC(CC(C5)C3)C4)CC2)c1	none (no result: KSHV LANA nucl)
O=C(O)CCc1ccc(-c2ccccc2F)o1	none (no result: KSHV LANA nucl)
CC(C)C(C(=O)O)N1C(=O)/C(=C/C=C/c2ccco2)SC1=S (stereo not given)	none
Oc1ccc(/C=N/NC(=S)Nc2ccc(Cl)cc2Cl)c(O)c1O	Ab BasE inh 34 (no result: KSHV LANA nucl)
CC1Cn2c(C(=O)NCc3ccccc3)cc3cccc(c32)S1 (stereo not given)	none
COc1ccc(C2CC(=O)N3C(=C2C#N)SCC3(O)c2ccccc2)cc1 (stereo not given)	none
Cc1cc2c(c(=O)[nH]1)C(c1ccncc1)C(C#N)=C(N)O2 (stereo not given)	none
CCOC(=O)c1sc2nc(CSc3nc4ccccc4c(=O)n3CCOC)[nH]c(=O)c2c1C	none (no result: KSHV LANA nucl)
NC(=O)C1CCCN(CC(=O)N(Cc2cccs2)c2ccc3c(c2)OCCO3)C1 (stereo not given)	none (no result: KSHV LANA nucl)
CCOC(=O)N1CCN(C(=O)CC2c3ccccc3Oc3ccccc32)CC1	none
c1ccc2c(c1)nnn2CNCn1nnc2ccccc21	none
COc1ccc2c(C(F)(F)F)cc(=O)oc2c1	none
C=CCNC(=O)c1ccc2c(c1)NC(=O)C(C)N2 (stereo not given)	none
COc1cc(/C=N/NC(=O)c2ccccc2-n2cccc2)ccc1O	none (no result: KSHV LANA nucl)
O=C(Cc1nc2ccccc2s1)c1ccc(O)cc1O	none (no result: KSHV LANA nucl)
O=C(O)CCc1ccc(-c2ccc(F)cc2)n1CC1CCCO1 (stereo not given)	none
CCOC(=O)c1cc2c(=O)n3ccccc3nc2n(CC2CCCO2)c1=NC(C)=O (stereo not given)	none
CC1=C(C#N)C(=O)N(CCc2ccccc2)C(=O)/C1=C\c1ccc(-c2ccccc2)o1	none (no result: KSHV LANA nucl)
CCOC(=O)c1c2ccc(O)cc2n2ccccc12	KSHV LANA nucl -7 (no result: Ab BasE inh)
CC1=CC(C)=NC2Nc3c(C)cc(C)cc3C(=N)C12 (stereo not given)	KSHV LANA nucl -2.2
CCCN(C(=O)C(C)(C)C)c1nc(-c2ccccc2)cs1	none
CCC(=O)Nc1ccc(C(=O)N2CCN(CC)CC2)cc1	none
